# Compound activity as filed in PubChem BioAssay.
# Only some compounds are listed: those with a hit (about 6.4% of all), similar ones and a draw of the others.
# GRIN3A LBD mod: modulates the human NR3A ligand-binding domain; NR3A LBD differential scanning fluorimetry, Tm shift; 0% = protein alone, 100% = glycine-bound protein; Tm shift relative to glycine control, % at 25 µM; 340,000 compounds, 2.5% hits; AID 1259313;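 active = melting temperature shift of at least 10% of the positive control shift, at one fixed dose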
# MPTP block: blocks calcium-induced mitochondrial swelling; AID 602449; inhibition, % at 10 µM; isolated mouse mitochondria, Ca2+ swelling absorbance, 30 min; 360,000 compounds, 1.4% hits;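 active = inhibition of 50% or more, scaled per plate between neutral and stimulator controls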;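 also: 0% = DMSO wells given calcium and 100% = 1 mM EGTA wells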
# EBV gp42 block: blocks Epstein-Barr virus glycoprotein 42 binding; inhibition, % (tested at 21.74 µM); 220,000 compounds, 0.42% hits; Q1HVG2; Fluorescence polarization binding assay, mP read-out; in the data active = inhibition above about 50%
# Target sequence (Q1HVG2 whole entry, looked up): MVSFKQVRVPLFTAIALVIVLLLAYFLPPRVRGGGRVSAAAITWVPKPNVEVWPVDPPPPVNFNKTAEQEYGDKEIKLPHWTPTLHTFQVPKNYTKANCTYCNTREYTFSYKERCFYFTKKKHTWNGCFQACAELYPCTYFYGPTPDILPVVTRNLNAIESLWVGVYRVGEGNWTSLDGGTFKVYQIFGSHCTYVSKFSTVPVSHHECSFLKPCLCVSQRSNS
# Tb MetRS inh: blocks T. brucei methionyl-tRNA synthetase activity; 360,000 compounds, 0.4% hits; purified T. brucei MetRS, ATP depletion, Kinase-Glo luminescence; AID 624268; inhibition, % at 11.9 µM;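 active = inhibition above a per-plate cutoff of the control wells' mean inhibition plus 3 SD, cut at about 5.5% in these data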;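 also: 0% = DMSO wells median and 100% = median of wells with control inhibitor compound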
#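 Dosing: 11.9 µM single point; system: parasite MetRS enzyme; technique: luminescence of leftover ATP; times: 15 min enzyme-compound preincubation, 2 h reaction, 10 min detection, 25 °C; replicates: each compound tested once; read-out basis: percent inhibition relative to median high and low control wells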
# WT yeast gro inh: growth inhibition of WT yeast, mitochondrial fusion screen; AID 1362; mitochondrial fusion phenotypic screen, WT strain; inhibition, % at 10 µM; 190,000 compounds, 2.1% hits; in the data active = inhibition above about 58%; tested in S. cerevisiae
# CHOP inh: blocks CHOP induction under ER stress; inhibition, % at 10 µM; 220,000 compounds, 3.8% hits; CHO-K1 CHOP-promoter luciferase, tunicamycin-induced, 15-18 h; AID 2732;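 active = compounds that reduced the stress-induced luciferase reporter signal by more than about 70% of percent inhibition, limit read from the data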;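 also: 0% = tunicamycin plus vehicle and 100% = wells without tunicamycin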
# Rh123 counter: mitochondrial membrane potential, counter-screen. shares compounds with MPTP block. isolated mitochondria, Rhodamine 123 fluorescence. inhibition, % at 10 µM. 5,000 compounds, 78% hits; in the data active = inhibition above about 22%;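 also: 0% = DMSO vehicle and 100% = positive control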
# MPTP swell DR: dose response confirmation of mitochondrial permeability transition pore inhibitors | shares compounds with MPTP block | isolated mitochondria swelling, absorbance | IC50, µM | 780 compounds, 58% hits | AID 651561; in the data active = IC50 below about 20 µM
# MPTP cs DR: MPTP inhibitor counter-screen activity, dose response; shares compounds with MPTP block; isolated mitochondria counterscreen, fluorescence read-out; IC50, µM; 780 compounds, 49% hits; AID 651564; in the data active = IC50 below about 80 µM
# Starred values were filed as active, the others as inactive; i = inactive; . = no result shown; ! = a repeat was not active.
SMILES,GRIN3A LBD mod,MPTP block,EBV gp42 block,Tb MetRS inh,WT yeast gro inh,CHOP inh,Rh123 counter,others
C/C(N)=C(/C#N)C(=O)CSc1nnnn1-c1ccc(C)cc1,2,-1,-9,0,5,45,.,
Cc1ccc(/C=C2\CC(C)CC3=C2NC(=S)NC3c2ccc(C)cc2)cc1 (stereo not drawn),0,2,-10,-1,.,53,.,
CCC(C)Sc1cc(-c2nc3ccc(C)cn3c2NCc2ccccc2)ccc1OC (stereo not drawn),-30,54*!,.,0,.,.,105*,
Cc1csc2c(N3CCN(C(=O)Nc4ccc(OC(F)(F)F)cc4)CC3)ncnc12,-4,89*,-5,-1,.,-4,72*,
CCOc1cc(CNCCO)cc(Br)c1OCc1ccccc1Cl,-3,82*,-12,0,98*,85*,20*,
CCN=c1scc(-c2ccc3c(c2)NC(=O)CO3)n1N=C1CCCC1,-2,35,-29,0,3,.,.,
O=C1CC(c2nc3ccccc3[nH]2)CN1c1ccccc1F (stereo not drawn),-2,-1,-8,2,10,16,.,
Cc1nn(-c2ccccc2)c2ncc(C(=O)c3cc(Cl)ccc3O)cc12,4,62*,4,0,20,44,83*,
O=C(Cc1cccc2ccccc12)Nc1cc(C(=O)O)cc(C(=O)O)c1,-1,0,.,-1,.,.,.,
O=S(=O)(c1ccccc1)[C@@]1(c2ccc(Br)cc2)C[C@@H]2ON=C(c3cccc(Br)c3)[C@@H]2C1,-6,0,.,0,.,.,.,
CCOC(=O)c1cnn(-c2sc(C(=O)OCC)c(C)c2C(=O)OCC)c1N,-3,88*,.,0,.,.,74*,
O=C1C(=O)N(CCN2CCCCC2)c2ccccc21,4,1,-7,-1,-3,7,.,
C[C@H](O)[C@@H]1CN2CCc3c([nH]c4ccccc34)[C@@H]2C[C@@H]1N(C)C(=O)Nc1ccc(Br)cc1,.,83*,.,3,.,.,104*,
CC(CCOC1=NS(=O)(=O)c2ccccc21)NC(=O)C(=O)Nc1ccccc1 (stereo not drawn),-4,1,-21,0,.,-2,.,
Oc1ccc(/C=N/NC(=S)Nc2cccnc2)cc1O,-14,-1,4,1,-9,16,.,
C=CCNCCCOc1ccc(C)cc1Br,1,81*,-10,1,16,1,2,MPTP swell DR=15*;MPTP cs DR=>80
Cc1cc(=O)[nH]c(SCC(=O)O)c1C#N,1,0,-12,0,-7,-16,.,
O=C(NC(NC(=S)Nc1c(Cl)cccc1Cl)C(Cl)(Cl)Cl)OCc1ccccc1 (stereo not drawn),17*,100*,-14,-1,38,-31,67*,
CSc1ncc(Cl)c(C(=O)C(C#N)c2nc3c(C)cc(C)cc3c(=O)[nH]2)n1 (stereo not drawn),-4,91*,-14,0,4,52,73*,
CC(NC(=O)Nc1ccc(Cl)c(Cl)c1)C(c1ccccc1)N1CCOCC1 (stereo not drawn),1,89*,18,-1,75*,17,95*,
COc1ccc(/C=N\NC(=O)c2cc(OCC(F)(F)F)ccc2OCC(F)(F)F)cc1,2,-2,-4,-1,8,53,.,
CC(C)(C)C(=O)N1CCC2CC1c1cc(-c3ccc4c(c3)OCO4)ccc12 (stereo not drawn),.,2,.,0,.,.,.,
O=[N+]([O-])c1ccc(O)c(/C=N/NC(=S)Nc2ccc(Cl)cc2Cl)c1,4,96*,-4,0,.,18,47*,
CN(NC(=S)Nc1ccc(OC(F)F)cc1)C(=S)Nc1ccc(OC(F)F)cc1,2,84*,-16,0,65*,10,93*,
O=C(Nc1ccc(Cc2ccncc2)cc1)c1ccc(Cl)c([N+](=O)[O-])c1,-7,54*,-1,-1,8,20,75*,
SMILES,GRIN3A LBD mod,MPTP block,EBV gp42 block,Tb MetRS inh,WT yeast gro inh,CHOP inh,Rh123 counter,others
Cc1ccc(NC(=O)c2ccc(Cl)c(N3C(=O)C=CC3=O)c2)cc1,-1,84*,-42,-1,-4,43,86*,
O=C(NCCc1ccccc1)c1ccc(NC(=O)C2CC2)cc1,-1,-1,.,0,.,.,.,
O=[N+]([O-])c1cccc(N/N=C/c2cc([N+](=O)[O-])ccc2O)c1,31*,64*,18,-1,2,95*,61*,
CC1(C)CC(=O)C(=Cc2cn(CCC#N)nc2-c2ccc(Cl)cc2)C(=O)C1,-5,77*,1,-1,11,-7,59*,
Cc1ccccc1NC(=O)CSc1nc2cc3c(cc2cc1C)CCC3,-5,3,3,-1,-3,68,.,
Cc1c(C(=O)N(C)Cc2ccccc2)oc2ccc(S(=O)(=O)N3CCCC3)cc12,-2,3,-2,1,-8,-14,.,
O=C(Nc1ccc2c(c1)C(=O)NC2=O)c1ccc(Cl)s1,1,-1,-7,-1,5,4,.,
CCn1c(=O)c2cc(C(=O)NCCCOC)sc2c2ccccc21,0,-1,.,0,.,.,.,
CN1CCC(NC(=O)Nc2ccc(Br)cc2)CC1,-2,67*,-44,0,.,8,83*,
Clc1ccc(-c2nnc(-c3ccc(Br)cc3)c(N3CCSCC3)n2)cc1,2,3,-39,0,13,41,.,
Cc1c(Cl)c([N+](=O)[O-])nn1CCCC(=O)Nc1cc(Oc2ccccc2)cc([N+](=O)[O-])c1,18*,85*,4,0,20,69,83*,
Cc1cc(OCC(=O)Nc2ccncc2)cc(C)c1Br,-3,91*,1,-3,74*,30,97*,
COc1ccc(N/C(N)=N/c2nc(C)c(Cc3ccccc3)c(=O)[nH]2)cc1,3,0,.,-1,.,.,.,
Cc1cccc(NC(=O)C(=O)NCC2CCCO2)c1 (stereo not drawn),-2,2,-19,0,-7,-5,.,
CC(=O)c1cccc(NC(=O)Nc2cnn(Cc3ccc(Cl)cc3Cl)c2)c1,14*,73*,-9,0,-8,56,71*,
Cc1[nH]n(-c2ccc(Cl)cc2)c(=O)c1/C=N/c1nnc(-c2ccccc2)s1,-5,104*,-4,-1,15,31,43*,
Clc1ccccc1Cn1nnc(-c2cccs2)n1,-4,0,0,-1,14,15,.,
